Reference: ChEMBL document CHEMBL3108767, “Thioester Bonds of Thiocoraline Can Be Replaced with NMe-Amide Bridges without Affecting Its DNA-Binding Properties” (ACS Med Chem Lett, 2014)
The source made the active and inactive calls. The rule behind the calls is not given here.

What was measured:
[1] = Binding affinity to [alpha-32P]dATP labeled MS2 DNA (unknown origin) at 0.1 to 500 uM by DNase 1 footprinting assay
Summary of the method: (§1)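 Each radiolabeled fragment (MS2, HexA or HexB) incubated with ligand at 14 concentrations from 500 down to 0.1 μM, then cleaved with DNase I. Gel tracks compared with GA purine markers and solvent-only DNA to find regions of attenuated cleavage as footprints.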

[2] = Binding affinity to 3'-end [alpha32P]dATP labeled tyrT plasmid DNA (unknown origin) assessed as change in band shift at 10 to 50 uM
Summary of the method: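 tyrT DNA fragment incubated with ligand; a control lane received the solvent conditions alone. Samples were run on a native gel, and binding was scored as DNA bands that migrated more slowly than the control.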

DNA = assay: Binding affinity to [alpha-32P]dATP labeled HexA DNA (unknown origin) at 0.1 to 500 uM by DNase 1 footprinting assay
[3] = Binding affinity to [alpha-32P]dATP labeled HexB DNA (unknown origin) at 0.1 to 500 uM by DNase 1 footprinting assay; summary of the method: as §1
[4] = Binding affinity to fluorophore labeled FAM-GTGCAC-dabcyl (unknown origin) assessed as change in melting temperature at 100 uM by fluorescence assay
Summary of the method: (§2)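 Duplexes made from fluorescently labeled oligonucleotides, each carrying the site of interest at its center. Melting run at 0.25 μM duplex DNA in 10 mM sodium phosphate pH 7.4 with 100 mM NaCl. Relative fluorescence was followed against temperature and normalized to the same initial value. First derivatives of the melting profiles were used to read transitions.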

[5] = Binding affinity to fluorophore labeled FAM-ACATGT-dabcyl (unknown origin) assessed as change in melting temperature at 100 uM by fluorescence assay; summary of the method: as §2
[6] = Binding affinity to fluorophore labeled FAM-ACATCT-dabcyl (unknown origin) assessed as change in melting temperature at 100 uM by fluorescence assay; summary of the method: as §2
[7] = Binding affinity to CTCGAG HexB DNA (unknown origin) by DNase 1 footprinting assay
Summary of the method: (§3)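 Radiolabeled MS2, HexA or HexB DNA fragments incubated with ligand at 14 concentrations (500, 400, 300, 200, 100, 80, 60, 40, 20, 10, 5, 1, 0.5, 0.1 μM), then digested with DNase I. Products resolved on gels alongside GA purine markers and solvent-only DNA controls. C50 is the ligand concentration that reduced footprint band intensity by 50%.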

[8] = Binding affinity to ATGGAT MS2 DNA (unknown origin) by DNase 1 footprinting assay; summary of the method: as §3
[9] = Binding affinity to fluorophore labeled FAM-CACGTG-dabcyl (unknown origin) assessed as change in melting temperature at 100 uM by fluorescence assay; summary of the method: as §2
[10] = Binding affinity to GGATAG MS2 DNA (unknown origin) by DNase 1 footprinting assay; summary of the method: as §3
[11] = Binding affinity to fluorophore labeled FAM-AATATT-dabcyl (unknown origin) assessed as change in melting temperature at 100 uM by fluorescence assay; summary of the method: as §2
[12] = Binding affinity to CGTACG HexB DNA (unknown origin) by DNase 1 footprinting assay; summary of the method: as §3
[13] = Binding affinity to ACGACT MS2 DNA (unknown origin) by DNase 1 footprinting assay; summary of the method: as §3
[14] = Binding affinity to GACGTA MS2 DNA (unknown origin) by DNase 1 footprinting assay; summary of the method: as §3
[15] = Binding affinity to CGCGAT HexB DNA (unknown origin) by DNase 1 footprinting assay; summary of the method: as §3
[16] = Binding affinity to TATATA HexB DNA (unknown origin) by DNase 1 footprinting assay; summary of the method: as §3

Q: What does the source list for `CS[C@H]1SC[C@H]2C(=O)N(C)[C@@H](C(C)C)C(=O)OC[C@@H](NC(=O)c3cnc4ccccc4n3)C(=O)N[C@@H](C)C(=O)N(C)[C@@H]1C(=O)N(C)[C@@H](C(C)C)C(=O)OC[C@@H](NC(=O)c1cnc3ccccc3n1)C(=O)N[C@@H](C)C(=O)N2C`?
A: Activity [1]: Active; Activity [2]: Active; Activity (DNA): Active; Activity [3]: Active

Q: With `COCCOCCOCC(=O)NC[C@H]1C(=O)N(C)C[C@@H](NC(=O)c2nc3ccccc3cc2O)C(=O)NCC(=O)N(C)[C@H]2CSSC[C@@H](C(=O)N1C)N(C)C(=O)CNC(=O)[C@H](NC(=O)c1nc3ccccc3cc1O)CN(C)C(=O)[C@H](CNC(=O)COCCOCCOC)N(C)C2=O` as the compound, how does the Activity [2] read?
A: The Activity was “inactive”.

Q: What does the source list for `CSC[C@H]1C(=O)N(C)C[C@@H](NC(=O)c2nc3ccccc3cc2O)C(=O)NCC(=O)N(C)[C@H]2CSSC[C@@H](C(=O)N1C)N(C)C(=O)CNC(=O)[C@H](NC(=O)c1nc3ccccc3cc1O)CN(C)C(=O)[C@H](CSC)N(C)C2=O`?
A: ΔTm [4]: 0.7 °C; ΔTm [5]: 4.5 °C; ΔTm [6]: 2.2 °C; C50 [7]: 17 µM; C50 [8]: 110 µM; ΔTm [9]: 7.6 °C; C50 [10]: 131 µM; ΔTm [11]: 1.4 °C; C50 [12]: 13 µM; Activity [2]: Active; C50 [13]: 102 µM; C50 [14]: 95 µM; C50 [15]: 22 µM; C50 [16]: 28 µM
